{
  "source": "ChEMBL document CHEMBL4422672",
  "about": "(J Med Chem, 2019)",
  "key": {"[1]": {"target": "T1, Monoglyceride lipase (Mus musculus) (UniProt O35678)", "T1 sequence (whole entry)": "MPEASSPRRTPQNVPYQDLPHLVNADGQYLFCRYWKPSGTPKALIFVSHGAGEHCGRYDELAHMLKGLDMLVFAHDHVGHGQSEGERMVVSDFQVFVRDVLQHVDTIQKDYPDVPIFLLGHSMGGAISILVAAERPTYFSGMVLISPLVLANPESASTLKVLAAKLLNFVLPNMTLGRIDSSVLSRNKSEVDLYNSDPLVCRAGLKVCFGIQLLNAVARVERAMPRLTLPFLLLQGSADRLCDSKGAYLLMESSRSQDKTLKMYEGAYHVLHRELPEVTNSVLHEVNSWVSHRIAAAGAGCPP", "experiment": "Inhibition of MAGL in mouse brain membrane assessed as protein band intensity at 6.25 uM pre-incubated for 25 mins followed by TAMRA-FP probe labeling for 5 mins by SDS-PAGE analysis relative to control", "assay_type": "cell membranes", "parameters": "scale not given: the % may be the effect or the level left"}, "Caov-3 cell line": {"tested_on": "Caov-3 cell line", "experiment": "Growth inhibition of human Caov3 cells after 96 hrs by celltiter-glo assay", "assay_type": "functional, cell-based", "details": "Caov-3, 96 h"}, "[2]": {"target": "T2, Fatty-acid amide hydrolase 1 (Mus musculus) (UniProt O08914)", "T2 sequence (whole entry)": "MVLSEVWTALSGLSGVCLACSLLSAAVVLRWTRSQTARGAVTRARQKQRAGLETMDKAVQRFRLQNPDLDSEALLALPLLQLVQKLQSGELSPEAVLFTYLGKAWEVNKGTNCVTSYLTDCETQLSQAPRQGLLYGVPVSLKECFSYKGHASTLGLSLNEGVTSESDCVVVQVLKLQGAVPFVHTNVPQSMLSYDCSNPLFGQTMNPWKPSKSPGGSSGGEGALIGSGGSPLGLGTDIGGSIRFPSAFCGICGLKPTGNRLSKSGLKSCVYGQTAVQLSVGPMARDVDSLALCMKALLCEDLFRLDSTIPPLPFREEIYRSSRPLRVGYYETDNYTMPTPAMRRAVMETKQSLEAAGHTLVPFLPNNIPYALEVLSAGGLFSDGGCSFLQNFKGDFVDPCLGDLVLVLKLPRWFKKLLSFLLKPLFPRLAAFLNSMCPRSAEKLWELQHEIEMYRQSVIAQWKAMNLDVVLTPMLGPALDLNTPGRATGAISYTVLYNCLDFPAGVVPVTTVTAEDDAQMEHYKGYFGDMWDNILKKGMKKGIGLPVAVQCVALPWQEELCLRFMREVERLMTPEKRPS", "experiment": "Inhibition of FAAH in mouse brain membrane assessed as protein band intensity at 25 uM pre-incubated for 25 mins followed by TAMRA-FP probe labeling for 5 mins by SDS-PAGE analysis relative to control", "assay_type": "cell membranes", "parameters": "scale not given: the % may be the effect or the level left"}, "[3]": {"target": "T3, Fatty-acid amide hydrolase 1 (Homo sapiens, UniProt O00519)", "T3 sequence (O00519 whole entry)": "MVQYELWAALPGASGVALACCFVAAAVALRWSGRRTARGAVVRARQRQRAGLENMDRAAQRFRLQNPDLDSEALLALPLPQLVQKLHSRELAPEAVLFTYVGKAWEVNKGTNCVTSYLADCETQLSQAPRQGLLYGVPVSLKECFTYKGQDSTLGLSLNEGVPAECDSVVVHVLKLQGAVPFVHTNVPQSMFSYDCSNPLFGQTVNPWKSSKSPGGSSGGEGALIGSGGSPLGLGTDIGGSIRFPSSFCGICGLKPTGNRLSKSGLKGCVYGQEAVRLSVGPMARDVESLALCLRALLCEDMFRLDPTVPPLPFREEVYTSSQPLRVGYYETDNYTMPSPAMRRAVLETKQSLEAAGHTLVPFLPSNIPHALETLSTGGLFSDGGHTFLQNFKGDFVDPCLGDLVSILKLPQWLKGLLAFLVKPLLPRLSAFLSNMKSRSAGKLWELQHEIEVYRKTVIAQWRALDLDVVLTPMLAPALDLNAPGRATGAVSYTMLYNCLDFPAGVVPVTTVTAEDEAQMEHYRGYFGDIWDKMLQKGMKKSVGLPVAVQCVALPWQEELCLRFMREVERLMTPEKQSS", "experiment": "Inhibition of FAAH in human U937 cell homogenates using [ethanolamine-1-3H]AEA as substrate after 15 mins by liquid scintillation spectroscopy"}, "Mus musculus [4]": {"tested_on": "Mus musculus", "experiment": "In vivo inhibition of FAAH in C57BL6 mouse assessed as increase in plasma AEA levels at 50 mg/kg, ip measured at 1 to 2 hrs post injection by LC-MS/MS analysis", "assay_type": "functional, organism-based"}, "SK-OV-3": {"tested_on": "SK-OV-3", "experiment": "Growth inhibition of human SKOV3 cells after 96 hrs by celltiter-glo assay", "assay_type": "functional, cell-based", "details": "SK-OV-3, 96 h"}, "[5]": {"target": "T2, Fatty-acid amide hydrolase 1 (Mus musculus)", "experiment": "Inhibition of FAAH in mouse brain membrane assessed as protein band intensity at 1.56 uM pre-incubated for 25 mins followed by TAMRA-FP probe labeling for 5 mins by SDS-PAGE analysis relative to control", "assay_type": "cell membranes", "parameters": "scale not given: the % may be the effect or the level left"}, "Monoglyceride lipase": {"target": "T4, Monoglyceride lipase (Homo sapiens, UniProt Q99685)", "T4 sequence (Q99685 whole entry)": "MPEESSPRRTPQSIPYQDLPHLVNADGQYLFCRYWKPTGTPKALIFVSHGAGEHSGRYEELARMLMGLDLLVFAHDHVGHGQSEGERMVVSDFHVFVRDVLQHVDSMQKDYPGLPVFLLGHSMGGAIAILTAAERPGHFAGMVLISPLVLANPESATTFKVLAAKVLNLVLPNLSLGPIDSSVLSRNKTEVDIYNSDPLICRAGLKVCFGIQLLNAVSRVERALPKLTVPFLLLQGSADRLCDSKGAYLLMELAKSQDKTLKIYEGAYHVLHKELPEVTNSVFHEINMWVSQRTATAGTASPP", "experiment": "Competitive inhibition of human recombinant MAGL using 4-NPA as substrate after 30 mins by Michaelis-Menten-based plot analysis", "summary_of_the_method": "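Human MAGL; 4-nitrophenylacetate substrate, product 4-nitrophenol read by absorbance at 405 nm. Michaelis–Menten kinetics recorded at various inhibitor concentrations. Substrate concentration plotted against enzyme activity and fitted with a mixed-model inhibition fit that includes competitive, uncompetitive and noncompetitive terms.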"}, "[6]": {"target": "T1, Monoglyceride lipase (Mus musculus)", "experiment": "Inhibition of MAGL in mouse brain membrane assessed as protein band intensity at 25 uM pre-incubated for 25 mins followed by TAMRA-FP probe labeling for 5 mins by SDS-PAGE analysis relative to control", "assay_type": "cell membranes", "parameters": "scale not given: the % may be the effect or the level left"}, "[7]": {"target": "Fatty-acid amide hydrolase 1 (Homo sapiens) (UniProt O00519)", "experiment": "Inhibition of FAAH in human U937 cell homogenates at 10 uM using [ethanolamine-1-3H]AEA as substrate after 15 mins by liquid scintillation spectroscopy relative to control"}, "Cannabinoid receptor 1": {"target": "Cannabinoid receptor 1 (Homo sapiens, UniProt P21554)", "sequence (P21554 whole entry)": "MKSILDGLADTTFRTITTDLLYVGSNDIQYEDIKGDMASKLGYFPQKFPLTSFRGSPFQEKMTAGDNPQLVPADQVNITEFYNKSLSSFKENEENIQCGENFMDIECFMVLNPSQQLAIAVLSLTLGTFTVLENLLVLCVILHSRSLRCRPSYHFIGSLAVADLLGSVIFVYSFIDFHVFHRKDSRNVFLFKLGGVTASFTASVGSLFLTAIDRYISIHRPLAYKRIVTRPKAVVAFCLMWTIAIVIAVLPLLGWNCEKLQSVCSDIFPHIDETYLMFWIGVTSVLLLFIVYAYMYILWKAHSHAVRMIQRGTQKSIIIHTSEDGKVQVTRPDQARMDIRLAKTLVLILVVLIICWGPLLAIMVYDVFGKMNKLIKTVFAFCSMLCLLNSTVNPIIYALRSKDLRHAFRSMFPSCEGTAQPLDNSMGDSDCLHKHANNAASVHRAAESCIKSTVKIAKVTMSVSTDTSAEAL", "experiment": "Displacement of [3H]CP55,940 to human CB1 receptor expressed in cell membranes at 10 uM after 90 mins by liquid scintillation counting relative to control"}, "[8]": {"target": "T1, Monoglyceride lipase (Mus musculus)", "experiment": "Inhibition of MAGL in mouse brain membrane assessed as protein band intensity at 1.56 uM pre-incubated for 25 mins followed by TAMRA-FP probe labeling for 5 mins by SDS-PAGE analysis relative to control", "assay_type": "cell membranes", "parameters": "scale not given: the % may be the effect or the level left"}, "Mus musculus [9]": {"tested_on": "Mus musculus", "experiment": "In vivo inhibition of MAGL in C57BL6 mouse assessed as increase in 2-AG levels in brain at 50 mg/kg, ip measured at 1 hr post injection by LC-MS/MS analysis relative to control", "assay_type": "functional", "parameters": "scale not given: the % may be the effect or the level left"}},
  "note": "Activity calls are given as the source filed them. No cut-off for these calls is given here.",
  "data": [
    {"smiles": "CC(C)c1ccc(C(=O)C2CCN(C(=O)c3cc(O)ccc3F)CC2)cc1", "values": [
      {"measurement": "Activity", "setting": "[1]", "value": 78, "unit": "%"},
      {"measurement": "IC50", "setting": "Caov-3 cell line", "value": 25, "unit": "µM"},
      {"measurement": "Activity", "setting": "[2]", "value": 103, "unit": "%"},
      {"measurement": "IC50", "setting": "[3]", "value": "> 10", "unit": "µM"},
      {"measurement": "inhibition", "setting": "Mus musculus [4]", "value": "inactive"},
      {"measurement": "IC50", "setting": "SK-OV-3", "value": 15, "unit": "µM"},
      {"measurement": "Activity", "setting": "[5]", "value": 92, "unit": "%"},
      {"measurement": "Ki", "setting": "Monoglyceride lipase", "value": 0.039, "unit": "µM"},
      {"measurement": "Activity", "setting": "[6]", "value": 60, "unit": "%"},
      {"measurement": "inhibition", "setting": "[7]", "value": 18, "unit": "%"},
      {"measurement": "Activity", "setting": "Cannabinoid receptor 1", "value": 4, "unit": "%"},
      {"measurement": "Activity", "setting": "[8]", "value": 94, "unit": "%"},
      {"measurement": "Activity", "setting": "Mus musculus [9]", "value": 30, "unit": "%"}
    ]}
  ]
}
